# Activity calls are given as the source filed them. The rule behind the calls is not given here. Numbered stars: 1 amine (or outer) side, 2 acyl side, 3 side chain; on linkers, the order of the positions; unused ones are H or OH. Bridge positions count the residues as written; N and C are the ends. Square brackets hold non-standard residues; d marks the D form. Peptide text beside a SMILES is read from it. * marks the point of attachment. Phe(4-Cl) = N[C@@H](Cc1ccc(Cl)cc1)C(=O)O; 2Thi = N[C@@H](Cc1cccs1)C(=O)O; Agmatine = N=C(N)NCCCCN*; X1 = O=C(CCC[*:2])[*:1]; NH(CH2)4NH2 = NCCCCN*; NEt2 = CCN(CC)*
# Legend:
# [1] = Protein binding in rat plasma at 200 to 1000 ng/ml measured after 15 mins by UC-LC/MS/MS analysis; format: ADME, cell-free; conditions: read-out: PPB (converted)
# Procedure, shortened: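 Peptide spiked into rat plasma to final 200-1000 ng/mL, incubated 15 min at 37 °C, ultracentrifuged at 773,000 xg for 30 min at 37 °C; middle-layer sample quantified by LC/MS/MS; binding (%) = (Ci − Cm)/Ci × 100; quadruplicate.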
# [2] = Clearance in iv dosed over hydrated human; format: ADME, organism-based; conditions: in vivo
# Vasopressin V2 receptor [3] = target: Vasopressin V2 receptor (Rattus norvegicus, UniProt Q00788); assay: Agonist activity at recombinant rat V2 receptor expressed in HEK293 cells measured after 5 hrs by cAMP response element driven luciferase reporter gene assay; format: functional, cell-based
# [4] = Clearance in severe renal impairment patent; format: ADME; conditions: human
# [5] = Non-renal clearance in nephrectomized Sprague-Dawley rat at 0.1 mg/kg, iv administered as cassette dose by LC-MS/MS analysis; format: ADME, organism-based; conditions: in vivo
# [6] = Clearance in Sprague-Dawley rat at 0.1 mg/kg, iv administered as cassette dose by LC-MS/MS analysis; format: ADME, organism-based; conditions: in vivo
# [7] = target: Vasopressin V2 receptor (Rattus norvegicus) (UniProt Q00788); assay: Agonist activity at recombinant rat V2 receptor expressed in HEK293 cells measured after 5 hrs by cAMP response element driven luciferase reporter gene assay relative to control; format: functional, cell-based
# Rattus norvegicus [8] = assay: Antidiuretic activity in hydrated-euvolemic Sprague-Dawley rat assessed as suppression of urine output by measuring cumulative urine weight at 30 to 100 pM administered as iv infusion for 180 mins measured up to 300 mins; format: functional
# Rattus norvegicus [9] = assay: Antidiuretic activity in hydrated-euvolemic Sprague-Dawley rat assessed as suppression of urine output at 30 to 100 pM administered as iv infusion for 180 mins measured after 1 hr; format: functional, organism-based
# Rattus norvegicus [10] = assay: Antidiuretic activity in hydrated-euvolemic Sprague-Dawley rat assessed as suppression of urine output by measuring cumulative urine weight administered as iv infusion for 180 mins measured during compound dosing; format: functional
# [11] = Half life in iv dosed Sprague-Dawley rat by LC-MS/MS analysis; format: ADME, organism-based; conditions: in vivo
# Rattus norvegicus [12] = assay: Antidiuretic activity in hydrated-euvolemic Sprague-Dawley rat assessed as effective plasma concentration causing half-maximal suppression of urine output administered as iv infusion for 180 mins measured during compound dosing; format: functional, organism-based; conditions: 3 h
# Vasopressin V1a receptor = Vasopressin V1a receptor (Homo sapiens, UniProt P37288); assay: Agonist activity at recombinant human V1a receptor expressed in HEK293 cells up to 1000 nM measured after 5 hrs by luciferase reporter gene assay; format: cell-based; conditions: hek293, 5 h
# Rattus norvegicus [13] = assay: Antidiuretic activity in hydrated-euvolemic Sprague-Dawley rat assessed as suppression of urine output administered as iv infusion for 180 mins measured during compound dosing; format: functional, organism-based
# [14] = target: T1, Oxytocin receptor (Homo sapiens) (UniProt P30559); assay: Agonist activity at human OTR stably expressed in CHOK1 cells up to 10000 nM by NFAT-luciferase reporter gene assay; format: cell-based
# T1 sequence (whole entry): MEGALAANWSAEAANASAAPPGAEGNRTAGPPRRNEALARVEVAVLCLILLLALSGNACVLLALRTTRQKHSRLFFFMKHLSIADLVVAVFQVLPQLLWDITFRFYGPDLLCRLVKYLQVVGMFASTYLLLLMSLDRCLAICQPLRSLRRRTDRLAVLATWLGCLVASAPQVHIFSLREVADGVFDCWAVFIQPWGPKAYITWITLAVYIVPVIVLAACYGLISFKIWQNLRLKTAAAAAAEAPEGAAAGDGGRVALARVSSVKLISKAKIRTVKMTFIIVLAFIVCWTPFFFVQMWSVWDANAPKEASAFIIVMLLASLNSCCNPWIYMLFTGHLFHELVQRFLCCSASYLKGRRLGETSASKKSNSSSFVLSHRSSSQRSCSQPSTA
# [15] = Elimination half life in Sprague-Dawley rat at 0.1 mg/kg, iv administered as cassette dose by LC-MS/MS analysis; format: ADME, organism-based; conditions: in vivo, read-out: beta t1/2
# Rattus norvegicus [16] = assay: Antidiuretic activity in hydrated-euvolemic Sprague-Dawley rat assessed as suppression of urine output at MED administered as iv infusion for 180 mins measured during compound dosing relative to control; format: functional
# Rattus norvegicus [17] = assay: Antidiuretic activity in hydrated-euvolemic Sprague-Dawley rat assessed as suppression of urine output at 30 pM administered as iv infusion for 180 mins measured immediately; format: functional, organism-based
# Rattus norvegicus [18] = assay: Antidiuretic activity in hydrated-euvolemic Sprague-Dawley rat assessed as suppression of urine output at 30 to 100 pM administered as iv infusion for 180 mins measured within 1 hr; format: functional, organism-based
# Rattus norvegicus [19] = assay: Antidiuretic activity in iv dosed rat assessed as suppression of urine output relative to control; format: functional
# Rattus norvegicus [20] = assay: Antidiuretic activity in hydrated-euvolemic Sprague-Dawley rat assessed as suppression of urine output at 30 pM administered as iv infusion for 180 mins measured after 5 hrs; format: functional, organism-based
# Rattus norvegicus [21] = assay: Antidiuretic activity in hydrated-euvolemic Sprague-Dawley rat assessed as suppression of urine output by measuring cumulative urine weight at 30 pM administered as iv infusion for 180 mins measured up to 300 mins; format: functional
# [22] = target: Oxytocin receptor (Homo sapiens) (UniProt P30559); assay: Agonist activity at recombinant human oxytocin receptor expressed in HEK293 cells measured after 5 hrs by luciferase reporter gene assay relative to control; conditions: read-out: Efficacy
# Vasopressin V2 receptor [23] = target: Vasopressin V2 receptor (Homo sapiens, UniProt P30518); assay: Agonist activity at recombinant human V2 receptor expressed in HEK293 cells measured after 5 hrs by cAMP response element driven luciferase reporter gene assay; format: functional, cell-based
# [24] = target: Oxytocin receptor (Homo sapiens) (UniProt P30559); assay: Agonist activity at recombinant human oxytocin receptor expressed in HEK293 cells measured after 5 hrs by luciferase reporter gene assay
# Sequence of Vasopressin V1a receptor (P37288 whole entry, the tested form may be a part): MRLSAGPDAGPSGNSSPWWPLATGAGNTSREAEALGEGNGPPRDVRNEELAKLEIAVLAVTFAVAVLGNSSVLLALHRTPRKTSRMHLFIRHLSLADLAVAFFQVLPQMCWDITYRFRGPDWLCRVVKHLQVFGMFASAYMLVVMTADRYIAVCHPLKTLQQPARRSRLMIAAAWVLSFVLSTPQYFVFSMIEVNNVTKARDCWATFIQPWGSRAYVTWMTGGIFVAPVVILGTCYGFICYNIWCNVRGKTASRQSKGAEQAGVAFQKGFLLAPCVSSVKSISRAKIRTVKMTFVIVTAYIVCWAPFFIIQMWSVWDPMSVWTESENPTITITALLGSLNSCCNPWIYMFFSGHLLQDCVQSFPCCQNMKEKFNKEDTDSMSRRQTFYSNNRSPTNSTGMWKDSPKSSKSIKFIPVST
# Sequence of Vasopressin V2 receptor (Rattus norvegicus) (Q00788 whole entry, the tested form may be a part): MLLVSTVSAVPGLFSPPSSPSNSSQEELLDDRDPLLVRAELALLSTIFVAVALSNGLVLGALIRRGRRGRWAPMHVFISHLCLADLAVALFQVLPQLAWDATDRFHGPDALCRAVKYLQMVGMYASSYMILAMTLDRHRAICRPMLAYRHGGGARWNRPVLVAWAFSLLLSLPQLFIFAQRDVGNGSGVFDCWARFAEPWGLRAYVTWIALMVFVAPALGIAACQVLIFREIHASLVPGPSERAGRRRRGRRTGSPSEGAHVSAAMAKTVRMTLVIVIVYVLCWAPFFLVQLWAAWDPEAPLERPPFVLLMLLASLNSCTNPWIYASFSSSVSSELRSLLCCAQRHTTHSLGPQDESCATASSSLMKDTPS
# Sequence of Vasopressin V2 receptor (Rattus norvegicus, UniProt Q00788) (Q00788 whole entry): as the sequence (Q00788 whole entry, the tested form may be a part) above
# Sequence of Vasopressin V2 receptor (Homo sapiens, UniProt P30518) (P30518 whole entry): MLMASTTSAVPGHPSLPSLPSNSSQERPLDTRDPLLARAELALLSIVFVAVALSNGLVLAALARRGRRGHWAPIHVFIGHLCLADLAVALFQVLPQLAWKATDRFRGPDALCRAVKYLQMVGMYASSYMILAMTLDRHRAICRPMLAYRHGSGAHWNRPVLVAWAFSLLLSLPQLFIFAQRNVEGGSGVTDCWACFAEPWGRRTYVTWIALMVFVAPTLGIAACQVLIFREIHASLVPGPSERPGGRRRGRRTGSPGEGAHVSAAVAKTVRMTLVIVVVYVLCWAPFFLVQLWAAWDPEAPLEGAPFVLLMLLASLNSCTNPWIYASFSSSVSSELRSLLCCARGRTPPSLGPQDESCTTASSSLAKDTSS
fraction unbound at […] [1],EC50 (Vasopressin V2 receptor [3]) [nM],CL [5] [%],clearance [6] [mL/min/kg],Efficacy [7] [%],half-life [11] [min],EC50 (Rattus norvegicus [12]) [nM],Activity (Vasopressin V1a receptor),Activity [14],half-life [15] [min],SMILES,Activity (Rattus norvegicus [8]) [g],Activity (Rattus norvegicus [10]) [g],Activity (Rattus norvegicus [13]),Activity (Rattus norvegicus [16]) [%],further results
0.59,0.03,11,,,,,,,,NC(=O)CC[C@@H]1NC(=O)[C@H](Cc2ccccc2)NC(=O)[C@H](Cc2ccc(O)cc2)NC(=O)CCSSC[C@@H](C(=O)N2CCC[C@H]2C(=O)N[C@H](CCCN=C(N)N)C(=O)NCC(N)=O)NC(=O)[C@H](CC(N)=O)NC1=O [DESMOPRESSIN],,,,,clearance [2]: 1.7 mL/min/kg; clearance [4]: 0.69 mL/min/kg
0.08,0.05,60,42,91,12,0.00043,Not Active,inactive,6.4,CCN(CC)C(=O)[C@@H](CCCNC(=N)N)NC(=O)[C@@H]1CCCN1C(=O)[C@@H]1CSCCCC(=O)N[C@@H](Cc2ccc(Cl)cc2)C(=O)N[C@@H](Cc2cccs2)C(=O)N[C@@H](C(C)C)C(=O)N[C@@H](CC(N)=O)C(=O)N1 ([Phe(4-Cl)][2Thi]VNCP[dR]-NEt2; linker N-5 via X1),1,5,Dose-dependent effect,80,Activity (Rattus norvegicus [9]): inactive
0.15,0.02,57,14,99,20,0.00064,Not Active,inactive,16,CC(C)[C@@H]1NC(=O)[C@H](Cc2cccs2)NC(=O)[C@H](Cc2ccc(Cl)cc2)NC(=O)CCCSC[C@@H](C(=O)N2CCC[C@H]2C(=O)NCCCCNC(=N)N)NC(=O)[C@H](CC(N)=O)NC1=O ([Phe(4-Cl)][2Thi]VNCP-Agmatine; linker N-5 via X1),1.3,5,Dose-dependent effect,80,Activity (Rattus norvegicus [17]): inactive; Activity (Rattus norvegicus [18]): inactive
,,,,100,,0.00032,,,,N=C(N)NCCC[C@@H](NC(=O)[C@@H]1CCCN1C(=O)[C@@H]1CSSCCC(=O)N[C@@H](Cc2ccc(O)cc2)C(=O)N[C@@H](Cc2ccccc2)C(=O)N[C@@H](CCC(N)=O)C(=O)N[C@@H](CC(N)=O)C(=O)N1)C(=O)NCC(N)=O [DESMOPRESSIN],,5.2,,80,Activity (Rattus norvegicus [19]): 48%; Activity (Rattus norvegicus [20]): Active; Activity (Rattus norvegicus [21]): 0.99 g
0.58,,18,7.2,,,,Not Active,,,CC(C)[C@@H]1NC(=O)[C@H](Cc2cccs2)NC(=O)[C@H](Cc2ccc(O)cc2)NC(=O)CCCSC[C@@H](C(=O)N2CCC[C@H]2C(=O)NCCCCN)NC(=O)[C@H](CC(N)=O)NC1=O (Y[2Thi]VNCP-{NH(CH2)4NH2}; linker N-5 via X1),,,,,Emax [22]: 28%; EC50 (Vasopressin V2 receptor [23]): 0.19 nM; EC50 [24]: 650 nM
